# Where two headings read alike, the source gives them in different places. Marks after values point to notes of the source that are not given here.
# Tests used:
# [1] = NADPH-dependent metabolism by mouse liver microsomes; format: in vitro ADME; details: mice, 10 and 100 µM, up to 6 h
# [2] = Plasma pharmacokinetics in Cynomolgus monkey after i.v. bolus; format: in vivo, Cynomolgus monkey (Macaca fascicularis)
# Outline: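 Female Cynomolgus monkeys (n = 3), single i.v. bolus of [14C]-test compound. Plasma was sampled predose and at 0.1, 0.5, 1.0, 2, 4, 8, 24 and 48 h. Total radioactivity was read by LSC and parent compound by LC/MS/MS. PK parameters came from noncompartmental analysis as in mouse.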
# [3] = Quantitative tissue distribution; format: in vivo, mouse (NMRI); details: for dose found in the carcasses: 24 h postdose
# Outline: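 Male and female NMRI mice got i.v. [14C]-test compound, 2.5 mg/kg (n = 3/time), with tissues excised at 0.1, 0.5, 2, 8 and 24 h. Larger organs were homogenized and small tissues taken whole. Carcasses were included. Samples were dried at about 60°C for 12 h, combusted in a sample oxidizer and read by LSC.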
# [4] = Metabolite profiling of mouse plasma, urine and feces by radio-HPLC; format: in vivo, mouse (NMRI); details: for dose excreted: NMRI, mouse
# Outline: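 Mouse samples after i.v. [14C]-test compound, 2.5 mg/kg. Plasma at 0.1 and 0.25 h was extracted twice with ethanol. Fecal precipitates were sonicated with ethanol at 40°C/2 h, and unextracted residue was combusted. Extracts ran on isocratic radio-HPLC: acetonitrile/0.05 mol/L ammonium acetate pH 4 (19/80, v/v), RP8e column, 1 mL/min, UV 230 nm plus radiodetector. Excreted radioactivity was given as % dose.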
# [5] = NADPH-dependent metabolism by monkey liver microsomes; format: in vitro ADME; details: monkeys, 10 and 100 µM, up to 6 h
# rat hepatocytes = assay: Metabolism in cultured rat hepatocytes; format: in vitro ADME; details: 1 and 10 µg/mL, up to 24 h
# [6] = Plasma pharmacokinetics in rat after i.v. bolus; format: in vivo, Wistar rat; details: for clearance / half-life: in vivo
# Outline: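 Wistar rats, intravenous bolus. Plasma was sampled at 0.1, 0.25, 0.5, 1, 2, 4 and 6 h postadministration.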
# [7] = Biological stability of the radiolabel; format: in vivo, rat; details: rats, within 72 h after dosing
# [8] = Physicochemical properties
# human hepatocytes = assay: Metabolism in cultured human hepatocytes; format: in vitro ADME; details: 1 and 10 µg/mL, up to 24 h
# [9] = ref Becker et al. 2015, cited from earlier work
# [10] = NADPH-dependent metabolism by human liver microsomes; format: in vitro ADME; details: humans, 10 and 100 µM, up to 6 h
# [11] = tested on: sandwich‐cultured human hepatocytes; assay: Hepatobiliary disposition in sandwich-cultured human hepatocytes; format: in vitro ADME
# Outline: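 Sandwich-cultured human hepatocytes from three donor liver preparations, cultured 6 days. [14C]-test compound was applied at 10 and 250 μmol/L, with [3H]-taurocholate as transporter-function control and LDH release as cytotoxicity check. Radioactivity was read by LSC. Accumulation is mean ± SD of triplicate wells. BEI, CLbiliary, intracellular concentration and Cic/Cec were derived.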
# [12] = Metabolite profiling of monkey plasma, urine and feces by radio-HPLC; format: in vivo, Cynomolgus monkey (Macaca fascicularis); details: Cynomolgus monkey, i.v.
# Outline: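 Monkey samples after i.v. [14C]-test compound, 2.0 mg/kg. Plasma at 0.1–8 h was extracted twice with ethanol and centrifuged, and extracts went to LSC and radio-HPLC. Precipitates were combusted for total radioactivity. Urine (0–8 h, 8–24 h, then 24-h intervals to 120 h) was evaporated and reconstituted in mobile phase. Feces were processed as for mouse. Isocratic acetonitrile/ammonium acetate pH 4 on RP8e, UV 230 nm with radiodetection.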
# [13] = cynomolgus monkey, in vivo, iv, 2 mg/kg
# [14] = female, cynomolgus monkey, plasma, iv, 2 mg/kg
# [15] = human, male, 0–144 h, n = 5, listed as [^14C]‐cilengitide
# [16] = 10 μM, donor 1, 20 min, mean ± SD of triplicate wells
# [17] = 10 μM, donor 2, 20 min, mean ± SD of triplicate wells
# [18] = 10 μM, donor 3, 20 min, mean ± SD of triplicate wells
# [19] = 10 μM, mean ± standard error of 3 donors, 20 min
# [20] = 250 μM, donor 1, 20 min, mean ± SD of triplicate wells
# [21] = 250 μM, donor 2, 20 min, mean ± SD of triplicate wells
# [22] = 250 μM, donor 3, 20 min, mean ± SD of triplicate wells
# [23] = 250 μM, mean ± standard error of 3 donors, 20 min
smiles,measurement,setting,value
"CC(C)[C@H]1C(=O)N[C@@H](CCCN=C(N)N)C(=O)NCC(=O)N[C@@H](CC(=O)O)C(=O)N[C@H](Cc2ccccc2)C(=O)N1C [cilengitide, cyclo‐(Asp‐D‐Phe‐N‐MeVal‐Arg‐Gly)]",metabolism by liver microsomes,[1],poorly metabolized
same,half-life,"[2]; cynomolgus monkey, in vivo",75 min
same,clearance,"[2]; cynomolgus monkey, in vivo, Plasma CL, monkey, value used for allometry",290 mL/h/kg
same,AUC,[2]; [13],6460 ng·h/mL
same,Vd,[2]; [13],0.35 L/kg
same,half-life,[2]; [13],66 min
same,level at 0.1 h,[2]; [14],7020 ng/mL
same,level at 0.5 h,[2]; [14],3400 ng/mL
same,level at 8 h,[2]; [14],24.6 ng/mL
same,clearance as share of hbf,[2]; monkey,12%
same,dose found in the carcasses,[3]; female mice,0.4 % of the dose
same,dose found in the carcasses,[3]; male mice,0.8 % of the dose
same,concentrations in reproductive organs relative to plasma,"[3]; mice, after 8 h",6–14 times higher
same,dose excreted,"[4]; female, feces",66.2%
same,dose excreted,"[4]; female, feces, iv, 2.5 mg/kg",66%
same,dose excreted,"[4]; female, urine, iv, 2.5 mg/kg",28%
same,unchanged drug in feces (fecal/biliary secretion),[4]; male mice,87.2 % of the administered dose
same,dose excreted,"[4]; male, feces, iv, 2.5 mg/kg",87%
same,dose excreted,"[4]; male, urine, iv, 2.5 mg/kg",7%
same,metabolism by liver microsomes,[5],poorly metabolized
same,metabolism by cultured hepatocytes,rat hepatocytes,poorly metabolized
same,clearance as share of hepatic blood flow (hbf),[6],approximately 20%
same,level at 0.1 h,"[6]; Wistar, plasma, iv, 2.5 mg/kg",5360 to 5870 ng/mL
same,clearance,[6],980 mL/h/kg
same,half-life,[6],30 min
same,clearance,"[6]; iv, 2.5 mg/kg",~980 mL/h/kg
same,half-life,"[6]; iv, 2.5 mg/kg",14.4 to 30 min
same,dose exhaled as [^14C]‐CO2,[7],less than 0.1 % of the dose
same,solubility,[8],high
same,partition coefficient Po/w,[8]; octanol–water,0.0096
same,metabolism by cultured hepatocytes,human hepatocytes,poorly metabolized
same,dose recovered in urine as unchanged drug,[9]; human volunteers,77.5%
same,Excretion of radioactivity in feces,"[9]; human, male, 0–24 h, n = 5",∼9.0 % dose
same,"Excretion of radioactivity, total","[9]; human, male, 0–24 h, n = 5",∼87 % dose
same,Excretion of radioactivity in feces,"[9]; human, male, 0–144 h, n = 5",15.5 % dose
same,Excretion of radioactivity in urine,"[9]; human, male, 0–144 h, n = 5",79 % dose
same,Excretion of radioactivity in feces,[9]; [15],15.5 ^d % dose
same,Excretion of radioactivity in urine,[9]; [15],79.0 ^d % dose
same,extent of renal excretion,[9]; human,~ 80%
same,components found in human plasma and urine,[9],parent compound was the only component found
same,renal clearance compared with creatinine clearance of each subject,[9],below the creatinine clearance
same,metabolism by liver microsomes,[10],poorly metabolized
same,biliary efflux (as determined by BEI and CLbil),[11],negligible
same,BEI,"[11]; 10 μM, donor 1, 20 min",2.42%
same,CLbiliary,"[11]; 10 μM, donor 1, 20 min",0.3 mL/h/kg
same,Intracellular concentration,"[11]; 10 μM, donor 1, 20 min",1.70 µM
same,Cellular accumulation Avg.,[11]; [16],13.7 ± 1.8 pmol/mg
same,Total accumulation Avg.,[11]; [16],14.0 ± 1.5 pmol/mg
same,BEI,"[11]; 10 μM, donor 2, 20 min",2.30%
same,CLbiliary,"[11]; 10 μM, donor 2, 20 min",0.24 mL/h/kg
same,Intracellular concentration,"[11]; 10 μM, donor 2, 20 min",0.52 µM
same,Cellular accumulation Avg.,[11]; [17],4.17 ± 0.33 pmol/mg
same,Total accumulation Avg.,[11]; [17],4.27 ± 0.46 pmol/mg
same,BEI,"[11]; 10 μM, donor 3, 20 min",16.6%
same,CLbiliary,"[11]; 10 μM, donor 3, 20 min",0.78 mL/h/kg
same,Intracellular concentration,"[11]; 10 μM, donor 3, 20 min",0.56 µM
same,Cellular accumulation Avg.,[11]; [18],4.53 ± 0.38 pmol/mg
same,Total accumulation Avg.,[11]; [18],5.44 ± 3.31 pmol/mg
same,BEI,[11]; [19],7.12 ± 4.76%
same,CLbiliary,[11]; [19],0.42 ± 0.18 mL/h/kg
same,Cellular accumulation Avg.,[11]; [19],7.47 ± 3.12 pmol/mg
same,Intracellular concentration,[11]; [19],0.926 ± 0.386 µM
same,Total accumulation Avg.,[11]; [19],7.90 ± 3.07 pmol/mg
same,BEI,"[11]; 250 μM, donor 1, 20 min",20.4%
same,CLbiliary,"[11]; 250 μM, donor 1, 20 min",1.68 mL/h/kg
same,Intracellular concentration,"[11]; 250 μM, donor 1, 20 min",22.7 µM
same,Cellular accumulation Avg.,[11]; [20],183 ± 27 pmol/mg
same,Total accumulation Avg.,[11]; [20],230 ± 28 pmol/mg
same,BEI,"[11]; 250 μM, donor 2, 20 min",8.75%
same,CLbiliary,"[11]; 250 μM, donor 2, 20 min",0.3 mL/h/kg
same,Intracellular concentration,"[11]; 250 μM, donor 2, 20 min",10.4 µM
same,Cellular accumulation Avg.,[11]; [21],84.0 ± 12.1 pmol/mg
same,Total accumulation Avg.,[11]; [21],92.1 ± 5.7 pmol/mg
same,BEI,"[11]; 250 μM, donor 3, 20 min",15.6%
same,CLbiliary,"[11]; 250 μM, donor 3, 20 min",0.78 mL/h/kg
same,Intracellular concentration,"[11]; 250 μM, donor 3, 20 min",15.2 µM
same,Cellular accumulation Avg.,[11]; [22],122 ± 14 pmol/mg
same,Total accumulation Avg.,[11]; [22],145 ± 5.9 pmol/mg
same,BEI,[11]; [23],14.9 ± 3.4%
same,CLbiliary,[11]; [23],0.9 ± 0.42 mL/h/kg
same,Cellular accumulation Avg.,[11]; [23],130 ± 29 pmol/mg
same,Intracellular concentration,[11]; [23],16.1 ± 3.6 µM
same,Total accumulation Avg.,[11]; [23],156 ± 3 pmol/mg
same,biotransformation by HPLC analysis of supernatant and cell lysate,"[11]; 250 μmol/L, 6 and 24 h",no indication for biotransformation
same,Intracellular concentration,[11]; exposure at 10 μmol/L,0.926 ± 0.386 µM
same,Intracellular concentration,[11]; exposure at 250 μmol/L,16.1 ± 3.6 µM
same,"unchanged drug in plasma, share of total drug‐related material",[12],> 85%

# Reference: paper PMC4804314 (Pharmacology Research & Perspectives, 2016)
